Screens as filed in PubChem.
Only some compounds are listed: those with a hit (about 2.2% of all), similar ones and a draw of the others.
TRAIL sens C8: caspase-8 TRAIL sensitization | NB7+C8 cells + TRAIL, ATPlite viability luminescence | inhibition (viability loss, TRAIL sensitization), % at 10 µM | 1% of 360,000 active | AID 624354;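 active means compounds causing at least 50% loss of cell viability in the single-dose screen, relative to plate controls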
FLuc inh counter: Photinus pyralis luciferase inhibition counter-screen; P08659; ATPLite firefly luciferase biochemical luminescence, 10 min; inhibition, % at 10 µM; 1.5% of 200,000 active;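 active means inhibition above about 50% when tested at 10 µM, limit read from the data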
Target sequence (P08659 whole entry, looked up): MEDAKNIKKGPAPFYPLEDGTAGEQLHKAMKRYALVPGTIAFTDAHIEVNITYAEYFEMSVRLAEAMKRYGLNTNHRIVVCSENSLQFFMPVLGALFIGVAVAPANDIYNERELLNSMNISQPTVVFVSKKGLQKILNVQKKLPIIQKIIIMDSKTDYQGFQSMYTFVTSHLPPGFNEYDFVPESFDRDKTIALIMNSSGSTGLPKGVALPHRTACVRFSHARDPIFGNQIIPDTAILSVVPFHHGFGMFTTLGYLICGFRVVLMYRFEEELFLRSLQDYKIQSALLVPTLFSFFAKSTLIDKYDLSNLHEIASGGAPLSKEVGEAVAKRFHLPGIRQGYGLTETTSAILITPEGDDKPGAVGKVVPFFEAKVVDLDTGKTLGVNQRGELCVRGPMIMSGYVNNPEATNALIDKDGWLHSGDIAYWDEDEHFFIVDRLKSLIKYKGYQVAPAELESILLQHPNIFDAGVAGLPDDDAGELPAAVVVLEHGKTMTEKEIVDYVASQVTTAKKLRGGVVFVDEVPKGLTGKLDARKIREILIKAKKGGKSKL
FLuc act counter: firefly luciferase counter-screen for stimulation assays; P08659; ATPlite luciferase biochemical, luminescence, 10 min; 0 = ATP-free wells, 1 = DMSO control; activation factor at 10 µM; 200,000 tested, under 10 active;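 active means luciferase activation factor, scaled between plate controls, of at least 2 with compound at 10 µM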
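Assay system: Luciferase/luciferin detection reagent, cell-free biochemical luciferase assay / Also added: ATP substrate / Schedule: 10 min at ambient temperature / Measured by: luminescence measurement of luciferase light output / Benchmarks: low control with PBS replacing ATP, high control enzyme plus ATP without compound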
APP 5'UTR act: activates APP 5'UTR luciferase reporter; AID 1276; SH-SY5Y APP 5'UTR luciferase reporter, luminescence; zero percent = DMSO vehicle wells; 1% of 190,000 active; activation, % at 2 µM;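 active means activation above a set limit, based on mean plus 3 SD of controls, cut at about 140% in these data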
NF-kB expr up: NF-kB expression increase, human neuronal cells; 1.6% of 190,000 active; AID 1239; fold change at 12.5 µM; NF-kB reporter expression; stronger effect = higher value; in the data active means fold change above about 3.3
PPC-1+TRAIL kill: compounds killing PPC-1 cancer cells with TRAIL present (potentiator screen, no TRAIL-free arm); PPC-1 cells + TRAIL, ATPLite viability luminescence; cell killing (% activity), % at 4 µM or 5 µM; 0.41% of 220,000 active;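 active means cell killing above 50% in the first pass at 4 µM, then a duplicate retest at 5 µM averaging 50% or more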;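 further: plate controls were cells with TRAIL plus DMSO for no effect and medium-only wells lacking cells for full effect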
Numbers without * were called inactive.

Results for CCOC(=O)[C@]12CCC=C1N(Cc1ccccc1)C(=O)[C@H](CC(=O)NCc1cccc(C(F)(F)F)c1)C2 ?
TRAIL sens C8: 9.4

How did Cc1cc(C)nc(SCc2cc(=O)c(OC(=O)c3ccc(Br)o3)co2)n1 do in these assays?
TRAIL sens C8: 24.7; FLuc inh counter: 60.1*; FLuc act counter: 0.4; APP 5'UTR act: -3.8; NF-kB expr up: 0.93; PPC-1+TRAIL kill: -2.4

What do the screens show for `Cc1c(C(=O)/C=C/c2cccs2)oc2ccc(F)cc12`?
TRAIL sens C8: 12.1; FLuc inh counter: 84.5*; FLuc act counter: 0.2; APP 5'UTR act: -8.9; NF-kB expr up: 2.59; PPC-1+TRAIL kill: 17.7

What do the screens show for `COc1ccccc1-c1cnc(C(O)c2cccc(CN3CCCCC3)c2)[nH]1` (centres undefined)?
TRAIL sens C8: -5.2

What do the screens show for `O=C(O)c1ccc(N/N=C/c2cc3ccccc3nc2Cl)cc1`?
TRAIL sens C8: 15.2; PPC-1+TRAIL kill: 13.6

How did CCc1ccc(NC(=O)c2noc3c2CCc2ccccc2-3)cc1 do in these assays?
TRAIL sens C8: 7.2; FLuc inh counter: -2.1; FLuc act counter: 1; APP 5'UTR act: 1.3; NF-kB expr up: 1.99; PPC-1+TRAIL kill: -6.6

Results for CCc1ccc(-c2cc3c(=O)n(CC(=O)NCc4ccccc4F)ncn3n2)cc1 ?
TRAIL sens C8: -5.3

What do the screens show for `CC(C)c1ccc(-c2nnc(N)s2)cc1`?
TRAIL sens C8: 57.6*; FLuc inh counter: 80.3*; FLuc act counter: 0.2; APP 5'UTR act: 61.8; NF-kB expr up: 3.79*; PPC-1+TRAIL kill: 57.9*

Results for CCc1ccc(Nc2nnc(SCC(=O)Nc3cccc(S(=O)(=O)NC4=NCCCCC4)c3)s2)cc1 ?
TRAIL sens C8: 64.3*; FLuc inh counter: 81.5*; FLuc act counter: 0.2; APP 5'UTR act: 15.7; NF-kB expr up: 1.56; PPC-1+TRAIL kill: 51.1*

Results for Clc1ccc(CSc2ccc(-c3ccccn3)nn2)cc1 ?
TRAIL sens C8: 14.7; FLuc inh counter: 0.4; FLuc act counter: 1; APP 5'UTR act: 52.8; NF-kB expr up: 1.92; PPC-1+TRAIL kill: 10.0

What do the screens show for `CCc1nc2ccc(C(=O)NCCCn3ccnc3)cn2c1N(CC)C(=O)NCCc1ccccc1`?
TRAIL sens C8: 0.0

How did COc1ccc(N/C=C\C(=O)c2ccc3c(c2)OCO3)cc1OC do in these assays?
TRAIL sens C8: 28.8; FLuc inh counter: 59.7*; FLuc act counter: 0.4; APP 5'UTR act: 6.1; NF-kB expr up: 3.08; PPC-1+TRAIL kill: 35.1

Results for CC(C)(C)OC(=O)Nc1ccccc1-n1nnnc1C(C(=O)c1ccc(F)cc1)N1CCOCC1 (centres undefined) ?
TRAIL sens C8: -21.1

How did O=C1Nc2ccccc2-n2nnnc2C1N1CCN(CCN2CCOCC2)CC1 (centres undefined) do in these assays?
TRAIL sens C8: 8.8

Results for Cc1ccc2nc(Cl)c3nnnn3c2c1 ?
TRAIL sens C8: 61.5*; FLuc inh counter: -1.4; FLuc act counter: 1; APP 5'UTR act: -25.6; NF-kB expr up: 0.29; PPC-1+TRAIL kill: 18.2

Results for Cc1cc(/C=N/NC(=O)c2cccc([N+](=O)[O-])c2)c(C)n1-c1ccccc1 ?
TRAIL sens C8: -0.5; FLuc inh counter: 65.5*; FLuc act counter: 0.3; APP 5'UTR act: -5.8; NF-kB expr up: 1.34; PPC-1+TRAIL kill: 25.4

What do the screens show for `CC1(C(=O)N/N=C/c2c(F)c(F)c(F)c(F)c2F)CC1(Cl)Cl` (centres undefined)?
TRAIL sens C8: 76.7*

What do the screens show for `COc1ccc(/C(C)=N/Nc2nncc3ccccc23)cc1`?
TRAIL sens C8: 60.3*

Results for O=C(NC(=S)Nc1ccc2c(c1)OCCO2)c1cccc(Br)c1 ?
TRAIL sens C8: 17.1; FLuc inh counter: 11.8; FLuc act counter: 0.9; APP 5'UTR act: 91.4; NF-kB expr up: 4.77*; PPC-1+TRAIL kill: 8.4

What do the screens show for `COc1cc(C(=O)NC2CC2)cc(OC)c1OC`?
TRAIL sens C8: 0.7

How did COc1ccc2[nH]c3c(NCCC4=CCCCC4)ncnc3c2c1 do in these assays?
TRAIL sens C8: 54.1*; FLuc inh counter: -0.1; FLuc act counter: 1; APP 5'UTR act: 74.7; NF-kB expr up: 1.39

How did COC(=O)[C@@]12C[C@@H](CC(=O)N3CCC(c4ccccc4)CC3)C(=O)N(Cc3cccc4ccccc34)C1=CCC(C)(C)C2 do in these assays?
TRAIL sens C8: 7.8

How did O=C(Nc1ccc2c(c1)OCCO2)c1cccc(C(=O)Nc2ccc3c(c2)OCCO3)c1 do in these assays?
TRAIL sens C8: 15.9

How did CCC(C)c1ccc2oc(-c3ccc(NC(=O)Cn4cnc5c(=O)n(C)c(=O)n(C)c54)cc3)nc2c1 (centres undefined) do in these assays?
TRAIL sens C8: 79.7*; FLuc inh counter: 1.5; FLuc act counter: 1; APP 5'UTR act: 86.5; NF-kB expr up: 0.77; PPC-1+TRAIL kill: 14.6

Results for O=C(Nc1ccc2c(c1)OCCO2)C(=O)c1c[nH]c2ccccc12 ?
TRAIL sens C8: 81.7*

What do the screens show for `Cc1cc(C(=O)COC(=O)c2ccc(Br)o2)c(C)n1C`?
TRAIL sens C8: 3.5; FLuc inh counter: 28.3; FLuc act counter: 0.7; APP 5'UTR act: 70.5; NF-kB expr up: 3.96*; PPC-1+TRAIL kill: 12.0

How did Brc1ccccc1-c1nnc(CSc2nnnn2-c2ccccc2)o1 do in these assays?
TRAIL sens C8: 3.3; FLuc inh counter: 0.2; FLuc act counter: 1; APP 5'UTR act: 10.1; NF-kB expr up: 1.15; PPC-1+TRAIL kill: 25.9

What do the screens show for `CCCS(=O)(=O)NC(=O)C1(C)CCCN(C(=O)c2cccc(Cl)c2)C1` (centres undefined)?
TRAIL sens C8: 0.3

Results for COC(=O)C1=CN(c2cccc(OCc3ccccc3)c2)C(N)=C(C#N)C1c1cccc(F)c1 (centres undefined) ?
TRAIL sens C8: 6.6

How did COc1ccc(NC(=O)[C@@H]2O[C@H](CO)[C@H](O)[C@H](O)[C@H]2O)cc1F do in these assays?
TRAIL sens C8: 11.8

How did c1ccc(-n2cnc3cc(NCc4cccs4)ccc32)cc1 do in these assays?
TRAIL sens C8: -1.7; FLuc inh counter: 22.5; FLuc act counter: 0.8; APP 5'UTR act: 205.3*; NF-kB expr up: 0.72; PPC-1+TRAIL kill: 16.0

What do the screens show for `Cc1nn2cc(-c3ccc(Cl)cc3)cnc2c1Cl`?
TRAIL sens C8: -20.5; FLuc inh counter: 3.0; FLuc act counter: 1; APP 5'UTR act: 155.1*; NF-kB expr up: 3.43*; PPC-1+TRAIL kill: -3.3

What do the screens show for `COc1cccc(Cn2c(C(C)n3c(-c4cnccn4)nc4ccccc43)nc3ccccc32)c1` (centres undefined)?
TRAIL sens C8: 19.1

What do the screens show for `CCOC(=O)c1cccc(NC(=O)/C=C/c2ccc([N+](=O)[O-])cc2)c1`?
TRAIL sens C8: 76.2*; FLuc inh counter: 14.2; FLuc act counter: 0.9; APP 5'UTR act: -10.5; NF-kB expr up: 0.93; PPC-1+TRAIL kill: 6.6

What do the screens show for `O=c1c2ccccc2nnn1CSc1ccccc1`?
TRAIL sens C8: 1.7; FLuc inh counter: 35.8; FLuc act counter: 0.6; APP 5'UTR act: 157.8*; NF-kB expr up: 4.33*; PPC-1+TRAIL kill: 32.5

What do the screens show for `CO[C@@H]1CN(C)C(=O)c2ccc(NC(=O)c3ccccc3F)cc2OC[C@@H](C)N(CC2CCOCC2)C[C@@H]1C`?
TRAIL sens C8: -11.4
